Measurements as given in paper PMC4285624 (Biochemical pharmacology, 2014).

Columns and labels:
[1] = molecular target: Full length, heterotrimeric human RPA (fl-RPA) (Homo sapiens, UniProt P27694); experiment: EMSA of full length RPA binding to ssDNA; type: biochemical; conditions: read-out: In vitro IC50, RPA-DNA binding, compounds titrated 1–125 μM
How it was run: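 Recombinant full-length heterotrimeric human RPA (50 nM, E. coli-expressed) was preincubated 30 min with DMSO-dissolved compound (DMSO ≤5%). Bound and free DNA were separated on 6% native gels and quantified by phosphorimager. IC50 came from nonlinear regression; three independent determinations.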

RPA DBD-A/B = RPA DBD-A/B (Homo sapiens, UniProt P27694); experiment: EMSA of RPA DBD-A/B binding to DNA; type: biochemical; conditions: 150 nM DBD-A/B, compounds 25–100 μM
How it was run: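 The RPA181–432 DBD-A/B fragment was expressed in E. coli BL21(DE3) as a SUMO-His6 fusion (0.5 mM IPTG, 3 h, 37 °C). It was Ni-NTA purified, SUMO-cleaved with ULP1, and polished by size exclusion. Protein was preincubated 30 min with compound, then mixed with 2.5 nM 5′-32P 34-base DNA for 5 min at room temperature. Products were run on 6% native gels at 4 °C and quantified by phosphorimager.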

[2] = system: peripheral blood lymphocytes; conditions: cited from earlier work
[3] = cited from earlier work
lung cancer cell line = conditions: cited from earlier work

RPA DBD-A/B, sequence (P27694 181-432): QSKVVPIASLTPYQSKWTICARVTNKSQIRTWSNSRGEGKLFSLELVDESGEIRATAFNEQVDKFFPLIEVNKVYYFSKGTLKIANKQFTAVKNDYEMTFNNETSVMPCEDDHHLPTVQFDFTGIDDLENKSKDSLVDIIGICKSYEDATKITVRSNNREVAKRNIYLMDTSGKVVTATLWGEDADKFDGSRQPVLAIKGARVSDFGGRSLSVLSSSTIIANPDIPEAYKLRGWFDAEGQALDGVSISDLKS
Full length, heterotrimeric human RPA (fl-RPA), sequence (P27694 whole entry): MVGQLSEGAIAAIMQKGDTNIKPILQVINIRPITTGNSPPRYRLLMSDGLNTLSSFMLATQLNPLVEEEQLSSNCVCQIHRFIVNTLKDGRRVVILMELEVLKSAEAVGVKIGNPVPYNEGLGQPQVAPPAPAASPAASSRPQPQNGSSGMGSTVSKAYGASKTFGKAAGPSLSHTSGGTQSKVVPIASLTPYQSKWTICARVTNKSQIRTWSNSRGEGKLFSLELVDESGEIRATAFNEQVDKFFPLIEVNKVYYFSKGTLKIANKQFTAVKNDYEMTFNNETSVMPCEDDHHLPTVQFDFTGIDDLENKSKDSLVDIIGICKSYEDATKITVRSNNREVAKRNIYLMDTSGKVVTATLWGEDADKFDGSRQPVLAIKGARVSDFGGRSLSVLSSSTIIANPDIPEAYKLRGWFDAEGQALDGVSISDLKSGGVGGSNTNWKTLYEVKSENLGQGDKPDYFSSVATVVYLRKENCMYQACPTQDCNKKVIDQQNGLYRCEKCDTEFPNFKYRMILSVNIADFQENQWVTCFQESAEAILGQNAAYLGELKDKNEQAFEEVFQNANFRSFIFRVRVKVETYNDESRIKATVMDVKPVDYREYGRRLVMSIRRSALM
Full length, heterotrimeric human RPA (fl-RPA), sequence (P15927 whole entry partner): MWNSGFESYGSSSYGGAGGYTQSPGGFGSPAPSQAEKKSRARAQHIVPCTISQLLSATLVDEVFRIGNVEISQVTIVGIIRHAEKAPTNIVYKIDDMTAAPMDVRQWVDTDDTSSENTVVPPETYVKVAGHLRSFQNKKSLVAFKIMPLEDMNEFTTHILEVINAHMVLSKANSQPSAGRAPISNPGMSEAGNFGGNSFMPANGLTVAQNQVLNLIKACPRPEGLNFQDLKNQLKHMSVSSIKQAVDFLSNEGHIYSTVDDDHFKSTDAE
Full length, heterotrimeric human RPA (fl-RPA), sequence (P35244 whole entry partner): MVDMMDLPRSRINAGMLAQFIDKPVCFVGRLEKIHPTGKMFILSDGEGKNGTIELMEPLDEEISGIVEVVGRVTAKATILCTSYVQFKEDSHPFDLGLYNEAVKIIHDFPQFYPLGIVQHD

Question: For `CCOc1ccc2cc(C3CC(c4ccc(Br)cc4)=NN3C(=O)CCC(=O)O)c(Cl)nc2c1` (stereo not drawn) [TDRL-505], which IC50 [1] is on record?
Answer: 38 µM

Question: And the “inhibition of RPA DBD-A/B-DNA interaction” value (RPA DBD-A/B)?
Answer: inhibit RPA DBD-A/B-DNA interaction

Question: What about the “cytotoxic effects on peripheral blood lymphocytes” value [2] of the same molecule?
Answer: minimal cytotoxic effects

Question: What about the cell cycle effect [3] of the same molecule?
Answer: G1 cell cycle arrest

Question: What about the “synergy with Pt” value (lung cancer cell line; lung cancer cell line, published data) of the same molecule?
Answer: synergy

Question: And the synergy with etoposide (lung cancer cell line; lung cancer cells, flow cytometry based Annexin-PI staining assay)?
Answer: highly synergistic
